OXTR agonist: activates the human oxytocin receptor | CHO-OTR cells, Fluo-8 calcium fluorescence; normalized: DMSO 0%, oxytocin 100% | activation, % at 3 µM | actives 0.32% (n = 320,000) | AID 2435;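 active = activation above the mean of all tested compounds plus 3 SD, cutoff set per screening run, cut at about 20% in these data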;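 also: peak over basal fluorescence ratio from a 100 s FLIPR kinetic read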
OX1R antag-1: OX1R (human) antagonism. O43613. OX1R-expressing cells, FRET antagonist read-out. inhibition, % at 6.6 µM. actives 1.8% (n = 330,000); in the data active = inhibition mostly above about 38%, no sharp cut-off; inactive = mostly below about 40%;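 also: 0% = agonist challenge alone and 100% = reference antagonist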
Target sequence (O43613 whole entry, looked up): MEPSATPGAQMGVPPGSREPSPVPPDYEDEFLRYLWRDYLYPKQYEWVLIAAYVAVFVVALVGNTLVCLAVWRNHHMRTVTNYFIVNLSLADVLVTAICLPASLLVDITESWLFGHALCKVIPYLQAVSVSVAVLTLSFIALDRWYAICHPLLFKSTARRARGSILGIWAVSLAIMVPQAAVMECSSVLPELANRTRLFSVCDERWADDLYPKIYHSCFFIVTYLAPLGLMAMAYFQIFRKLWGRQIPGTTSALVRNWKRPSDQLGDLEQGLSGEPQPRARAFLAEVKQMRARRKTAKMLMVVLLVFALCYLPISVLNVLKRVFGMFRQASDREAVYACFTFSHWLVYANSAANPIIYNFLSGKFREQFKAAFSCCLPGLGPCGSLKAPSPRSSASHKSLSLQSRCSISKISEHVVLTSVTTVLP
OXTR potentiator: potentiates the human oxytocin receptor response; activation, % at 3 µM; P30559; CHO-OTR cells, Fluo-8 calcium fluorescence, potentiator mode; 0% = oxytocin EC15, 100% = EC100; actives 0.061% (n = 320,000); AID 2445;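 active = activation above that plate's cutoff, the mean activation of tested compounds plus 3 SD, cut at about 6.6% in these data, passing the limit was not always enough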;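 also: 100% uses oxytocin at 75 nM as the full agonist control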
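Dosing: Single dose, 3.0 µM nominal final compound concentration | Material: Human OTR in CHO cells | Technique: Kinetic Fluo-8 calcium fluorescence | Benchmarks: EC15 oxytocin alone as 0%, 75 nM oxytocin as 100% | Probe or stimulus: Oxytocin at about EC15, sub-maximal agonist stimulus | Incubation: Compound 6 min at room temperature before oxytocin, 100 s read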
CHO parental Ca: counter-screen for OX1R antagonists: effect in parental CHO cells | parental CHO-K1, ATP-induced calcium, Fluo-8 fluorescence | actives 0.63% (n = 330,000) | inhibition, % at 5.6 µM | AID 463079;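 active = inhibition above that plate's mean sample inhibition plus 3 SD, cut at about 26% in these data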;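 also: 0% = ATP-challenged DMSO wells and 100% = DMSO wells without ATP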
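Test system: parental CHO cells; detection: calcium-sensitive Fluo-8 fluorescence; evaluation: percent inhibition of calcium signal; also added: ATP as calcium-mobilizing challenge; repeats: one well per compound; control set: ATP-challenged DMSO wells low, unchallenged DMSO wells high; compound: single nominal dose of 5.6 µM per compound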
V1R ag counter: V1a receptor agonism, counter-screen for OXTR agonists. CHO-V1R cells, Fluo-8 calcium fluorescence, agonist mode; 0% DMSO, 100% 3 nM vasopressin. AID 2797. activation, % at 3 µM. actives 0.25% (n = 320,000);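 active = activation above the mean activation of all tested compounds plus 3 SD, per screening run, cut at about 20% in these data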;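 also: signal is peak over basal fluorescence ratio across a 100 second FLIPR read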
OX1R antag-2: antagonists of human orexin 1 receptor; O43613; CHO/OX1R cells, Fluo-8 calcium fluorescence, orexin A; inhibition, % at 5 µM; actives 0.43% (n = 330,000); AID 434989;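 active = inhibition above its plate's threshold, mean inhibition of all tested compounds on the plate plus 3 SD, cut at about 37% in these data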;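 also: 0% = orexin A challenge wells and 100% = SB-334867-A antagonist wells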
OXTR pot confirm: confirmation of human oxytocin receptor potentiators | shares compounds with OXTR potentiator | CHO-OTR cells, Fluo-8 calcium fluorescence, potentiation; scaled from low-dose to maximal oxytocin | activation, % at 3 µM | 180 tested, under 10 active | AID 434985;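 active = mean percent activation over triplicates above a cutoff set from solvent-only control plates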;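 also: compounds tested in the presence of an EC15 dose of oxytocin; 0% = EC15 oxytocin with DMSO and 100% = EC100 oxytocin with DMSO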
Active calls of the source: *; x = no result shown. Shown are actives, neighbours in structure and some others; about 2.7% of the full set was active somewhere.

SMILES	OXTR agonist	OX1R antag-1	OXTR potentiator	CHO parental Ca	V1R ag counter	OX1R antag-2	OXTR pot confirm
O=C(Nc1ccc([N+](=O)[O-])cn1)C1CC1	-1	63	-7	-3	0	-3	x
CCOC(=O)c1sc(N/N=C/c2ccccc2)nc1C	-2	20	-7	-19	0	-5	x
Cc1ccc(-n2nc(C(=O)c3ccccc3)n3c(=O)c(Cc4ccccc4)nnc23)cc1	-1	9	9.9*	-32	-2	-21	0
O=C(/C=C/c1cccs1)Nc1ccncc1	-1	13	13*	-8	-1	-20	2
CCc1ccc([C@@H]2CC=C(C(=O)O)[C@H](c3ccc(F)cc3)N2S(=O)(=O)c2ccc(C)cc2)cc1	1	16	-13	-16	0	-6	x
CC[N+]1(C)[C@@H]2CC[C@H]1CC(OC(=O)[C@H]1CCC(C(=O)OC3C[C@H]4CC[C@@H](C3)[N+]4(C)CC)(c3ccccc3)c3ccccc31)C2 (stereo partly specified)	1	10	-3	-1	1	-6	x
COc1ccc(-c2nc(CN3CCC(C(=O)NC4CCCC4)CC3)c(C)o2)cc1OC	0	18	16*	-1	0	-20	-4
COc1cc(/C=C2/S/C(=N/S(=O)(=O)Cc3ccccc3)NC2=O)c([N+](=O)[O-])cc1OC	2	41*	13*	-4	1	-14	-4
Cc1ccc([C@@H]2CC=C(C(=O)O)[C@H](c3ccc(Cl)cc3)N2S(=O)(=O)c2ccc(C)cc2)cc1	-2	46	-11	-8	0	-17	x
COC(=O)C1=C(C)N(C)C(=O)NC1c1cccc2ccccc12 (stereo unspecified)	0	10	-4	-17	1	-4	x
CCn1c(=O)c(C(=O)Nc2ccccn2)c(O)c2ccccc21	0	16	12*	1	3	-5	-3
CC(=O)N1CCN(S(=O)(=O)c2cccc(C(=O)OCN3C(=O)c4ccccc4C3=O)c2)CC1	2	7	11*	-17	1	-7	-6
CN(Cc1cccs1)C(=O)c1ccc(S(=O)(=O)NCc2ccco2)cc1	1	28	-4	-3	1	5	x
O=[N+]([O-])c1cccc(-c2nc(-c3ccccc3)no2)c1	0	12	0	0	0	-17	x
CCN(C(=S)NC(=O)CCc1ccccc1)c1ccccc1	0	1	12*	-5	1	-14	-3
Cc1ccc(CNC(=O)C2CCC(=O)N2C2CCCCC2)cc1 (stereo unspecified)	1	8	10*	-11	0	-6	-5
CCc1ccc(NC(=O)C(=O)NCC2CCCN2S(=O)(=O)c2ccccc2)cc1 (stereo unspecified)	-2	14	-12	-24	-1	-32	x
O=c1[nH]c(CSc2ncccn2)nc2c1cnn2-c1ccccc1	1	33	-16	-11	5	-16	x
O=C(Cn1ncc2ccccc21)N1CCc2ccccc21	-1	5	12*	-9	0	-23	-6
C[C@H]1COC(=O)[C@@H](Cc2ccc(F)cc2)C/C=C\C[C@@H](CC(=O)NCCO)C(=O)N1	2	3	14*	-5	1	-5	-3
CNc1c(NC(=O)c2ccc3c(c2)OCO3)c(=O)oc2ccccc12	2	9	-4	3	3	-17	x
COc1ccc2cc(S(=O)(=O)N3CCOCC3)ccc2c1	0	11	11*	-10	1	-6	-4
O=C(N/N=C/c1ccc([N+](=O)[O-])cc1)c1ccc(NS(=O)(=O)c2cccs2)cc1	-1	11	2	-7	1	-10	x
O=C(O)c1ccc(-c2nnn(Cc3ccccc3F)n2)cc1	2	19	7.6*	-6	2	-8	-4
CCOc1cc(/C=N/NC(=O)C(=O)NC2CC2)cc(Br)c1O	-1	15	16*	-4	0	-12	-6

Screening data: PubChem BioAssay, The Scripps Research Institute Molecular Screening Center
